Screening results from PubChem.
This is a sample that favours compounds with a hit; in the whole collection about 2.3% have one here.
ASAP1 inh: inhibitors of human ASAP1 ArfGAP activity; ASAP1-stimulated ARF1 GTP hydrolysis, GDP FP detection; Q9ULH1; AID 624377; inhibition, % at 16.5 µM; 360,000 tested, 0.19% active; in the data active = inhibition above about 25%;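 note: 0% = vehicle with enzyme and substrate and 100% = no enzyme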
ARFGAP1 inh: rat ARFGAP1 inhibition | Q62848 | Arfgap1-stimulated ARF1 GTP hydrolysis, GDP FP detection | inhibition, % at 16.5 µM | 360,000 tested, 0.26% active;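 active = inhibition above a per-plate limit, mean inhibition of low control wells plus 3 SD, cut at about 25% in these data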;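 note: 0% = DMSO wells with enzyme and 100% = wells lacking Arfgap1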
Target sequence (Q62848 1-136 limits assumed): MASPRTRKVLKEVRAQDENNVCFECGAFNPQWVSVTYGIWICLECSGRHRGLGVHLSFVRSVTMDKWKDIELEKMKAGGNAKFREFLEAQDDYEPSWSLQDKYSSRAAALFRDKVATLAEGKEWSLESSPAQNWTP
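Material: rat Arfgap1 GAP domain (His6, aa 1-136), purified enzyme. Also added: human ARF1(Δ1-17)-GTP substrate. Compound dosing: 16.5 µM single point, 1.26% DMSO. Timing: enzyme reaction 120 min at 25 °C after 20 min preincubation. Signal: GDP detection by fluorescence polarization. Read-out basis: percent inhibition of GAP-stimulated GDP formation, scaled between DMSO and no-Arfgap1 medians.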
SKKanGAS inh: SKKanGAS growth inhibition; S. pyogenes SKKanGAS, kanamycin growth, BacTiter-Glo, 6 h; inhibition, % at 7.5 µM; 300,000 tested, 1.3% active; AID 1662;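 active = mean replicate score, as percent of positive control median, at least 50; inconclusive = mean below 50 but one replicate at or above 50; inactive = mean and every replicate below 50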;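 note: strain carries kanamycin resistance gene driven by streptokinase promoter and grows in 40 µg/ml kanamycin; loss of luminescence reflects streptokinase promoter inhibition or plain growth inhibition; 0% = median of DMSO wells and 100% = positive control at its reference dose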
sPLA2-III inh: Blocks human group III sPLA2 activity; 370,000 tested, 0.56% active; QFRET BODIPY PC-A2 liposome hydrolysis, fluorescence; inhibition, % at 12.2 µM; Q9NZ20; AID 743126;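 active = inhibition above mean plus 3 SD of compounds lying within the high and low control bounds, cut at about 19% in these data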;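 note: 0% = median of test compound wells and 100% = no enzyme DMSO wells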
Target sequence (Q9NZ20 whole entry, looked up): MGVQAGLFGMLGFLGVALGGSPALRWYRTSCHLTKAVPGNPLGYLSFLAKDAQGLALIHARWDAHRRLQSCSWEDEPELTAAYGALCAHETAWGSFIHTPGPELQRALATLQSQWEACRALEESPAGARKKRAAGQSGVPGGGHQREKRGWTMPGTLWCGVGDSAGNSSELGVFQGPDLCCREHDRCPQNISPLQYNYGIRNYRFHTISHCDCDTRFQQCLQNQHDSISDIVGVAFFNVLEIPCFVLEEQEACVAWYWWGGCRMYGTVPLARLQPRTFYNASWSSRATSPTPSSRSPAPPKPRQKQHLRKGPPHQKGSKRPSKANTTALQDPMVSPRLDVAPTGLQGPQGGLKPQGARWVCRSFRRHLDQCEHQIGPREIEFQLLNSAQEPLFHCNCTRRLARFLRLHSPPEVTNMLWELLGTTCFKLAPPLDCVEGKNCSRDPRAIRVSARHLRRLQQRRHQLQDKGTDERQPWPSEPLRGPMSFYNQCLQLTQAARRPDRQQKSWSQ
Calb FLC: C. albicans growth modulation with fluconazole; C. albicans CaCi-2 + fluconazole, Alamar Blue growth, 48 h; growth inhibition, % (test concentration not listed); 300,000 tested, 0.57% active; AID 1979;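 active = growth inhibition above about 58% in most replicates, limit read from the data, passing the limit was not always enough; inconclusive = exactly half the replicates above a set limit; inactive = most replicates below a set limit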;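 note: all wells also contain fluconazole at 8 µg/ml as a sub-toxic cotreatment; 0% = median of DMSO wells and 100% = median of geldanamycin control wells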
ASAP1 inh confirm: confirmation of human ASAP1 inhibitors; shares compounds with ASAP1 inh; inhibition, % at 16.5 µM; 620 tested, 37% active; ASAP1-stimulated Arf1 GTPase, GDP fluorescence polarization;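 active = mean inhibition over triplicates exceeds the hit threshold derived for the earlier primary screening run, cut at about 25% in these data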
ARFGAP1 inh conf: confirmation of rat ARFGAP1 inhibitors; ARFGAP1-stimulated ARF1 GTP hydrolysis, GDP tracer FP; inhibition, % at 16.5 µM; shares compounds with ARFGAP1 inh; 890 tested, 30% active;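 active = average inhibition over triplicates above the hit cutoff set in the earlier primary screen, cut at about 25% in these data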;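 note: 0% = Arfgap1 plus ARF1-GTP with DMSO and 100% = wells lacking Arfgap1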
* marks the source's active call; other numbers are inactive results; ? = inconclusive; · = not tested or not shown.

SMILES	ASAP1 inh	ARFGAP1 inh	SKKanGAS inh	sPLA2-III inh	Calb FLC	ASAP1 inh confirm	ARFGAP1 inh conf
Cc1ccc(NC(=O)CC2S/C(=N/N=C/c3c[nH]c4ccccc34)NC2=O)cc1 (stereo unspecified)	-3	-1	3	-19	0	·	·
CN1C(=O)[C@H]2[C@@H](c3ccc(C(F)(F)F)cc3)N[C@]3(CCCN(Cc4ccc(Br)cc4)C3=O)[C@H]2C1=O	-1	2	·	-1	·	·	·
COC(=O)[C@]12C[C@H](CC(=O)NCc3cccc(C(F)(F)F)c3)C(=O)N(Cc3ccco3)C1=C[C@H](C(C)C)O[C@@H]2C1CC1	·	·	·	-13	·	·	·
COc1ccc(OC)c(Nc2cc3ccccc3c(=O)[nH]2)c1	30*	27*	8	6	17	16	17
Cc1cccc2nc(-c3ccco3)c(Nc3ccccc3)n12	10	1	-3	-1	2	·	·
O=C(NCc1ccncc1)C(=O)N/N=C/c1ccc(OCc2ccccc2)cc1	31*	58*	1	-1	-23	41*	99*
Cc1ccccc1NC(=O)C[C@H]1CC[C@H]2[C@@H](COc3ccc(NC(=O)Nc4ccccc4)cc3C(=O)N2C)O1	·	·	·	-18	·	·	·
Cc1cc2oc3cc(NCCC4CCCN4C)ccc3c(=O)c2cc1C (stereo unspecified)	28*	31*	1	-13	6	38*	30*
Fc1ccc(-c2cc(-c3nnc4sc(Cc5cccs5)nn34)[nH]n2)cc1	·	·	·	-47	·	·	·
CC(=O)Nc1ccc(C(=O)Nc2nc(-c3cccnc3)cs2)cc1	29*	26*	0	-2	-3	52*	39*
COc1ccc(/C=C2\C(=O)NC(=O)c3ccccc32)cc1OC	44*	33*	·	18	·	41*	19
COc1cc(/C=N\NC(=O)c2ccc(C)nc2)ccc1OC(=O)c1ccc2c(c1)OCO2	29*	29*	7	-2	-13	38*	75*
O=[N+]([O-])c1ccc(C=NNC(=S)NN=Cc2ccc([N+](=O)[O-])cc2)cc1	74*	25*	·	0	·	164*	182*
CCOC(=O)c1sc2nc3c(SCC(=O)O)cc(C(=O)c4ccccc4O)cn3c(=O)c2c1C	-7	5	5	-3	5	·	·
Cc1cc(C)c2c(=N)c3ccccc3n(CCCCCCCCn3c4ccccc4c(=N)c4c(C)cc(C)nc43)c2n1	9	26*	·	5	·	·	-1
O=c1[nH]c2ccc(S(=O)(=O)N3CCCC3)cc2o1	·	·	·	-3	·	·	·
Cc1cc(/C=C2\SC(=S)NC2=O)c(C)n1-c1ccccc1	-15	3	41	5	27	·	·
COc1cc(NC(=O)c2cc3c(C)nc4ccccc4c3o2)cc(OC)c1OC	33*	47*	3	0	-2	69*	52*
O=C(Nc1cccc(F)c1)OC1CC2CC1[C@H]1CCCCN1[C@H]2Cc1ccccc1 (stereo partly specified)	·	·	·	-3	·	·	·
CCOc1ccccc1C=NNC(=O)C(=O)NN=Cc1ccccc1OCC	-2	1	·	-4	·	·	·
CC(=O)c1ccc(NC2=C(N3CCOCC3)C(=O)c3ccccc3C2=O)cc1	27*	25*	0	3	15	13	1
CN(C)C(CNC(=O)c1cc(S(=O)(=O)N(C)c2ccccc2)ccc1Cl)c1ccccc1 (stereo unspecified)	10	-6	-6	-10	0	·	·
COc1ccc(OC)c(Nc2nnc(C)c(=O)[nH]2)c1	7	-7	-10	4	3	·	·
CN(Cc1ccccc1)Cc1cc(=O)oc2ccc3ccccc3c12	12	3	·	-10	·	·	·
COc1ccc(C(=O)Nc2ccc3nc(N4CCN(C)CC4)cc(C)c3c2)c(OC)c1	37*	50*	4	-11	1	66*	71*
SMILES	ASAP1 inh	ARFGAP1 inh	SKKanGAS inh	sPLA2-III inh	Calb FLC	ASAP1 inh confirm	ARFGAP1 inh conf
CN1CCCC1CCNc1ccc2sc3ccccc3c(=O)c2c1 (stereo unspecified)	3	14	3	7	-14	·	·
COc1ccc(-c2cc(-c3ccc(OC)c(OC)c3)n[nH]2)c(O)c1	38*	31*	-8	-50	?	34*	37*
COc1cc(OC)cc(C(=O)NNc2nc3cc4c(cc3s2)OCO4)c1	-7	-2	-6	18	-7	·	·
CCN(CC)CCOC(=O)c1ccc(NC(=O)c2cn(-c3ccccc3)nc2-c2cccs2)cc1	40*	25*	·	-44	·	44*	61*
O=C(c1ccc(Cl)c(Cl)c1)N1CCC(=O)N([C@H](COCc2ccc(Cl)cc2)Cc2ccccc2)CC1	6	5	·	-14	·	·	·
Cc1ccc2nc(SCC(=O)N3CCCCCC3)nc(=O)n2c1	44*	62*	2	-1	-1	44*	77*
CCc1cc[n+](-c2nc([O-])sc2C=O)cc1	-7	0	7	-9	-6	·	·
O=C(N/N=C/c1cc(Cl)ccc1O)c1ccc(Br)cc1	52*	65*	·	18	·	76*	99*
N#Cc1ccc(-c2ccc(OCC(=O)NCC(=O)Nc3ccc(F)c(F)c3F)cc2)cc1	37*	58*	6	-4	-3	51*	80*
COc1ccc2c(c1)CC/C(=C\c1ccc(OC)c(Cn3nc(C)cc3C)c1)C2=O	46*	29*	17	-4	22	56*	8
COc1ccc([N+](=O)[O-])cc1NC(=O)c1ccc(-n2nc(C)cc2C)cc1	26*	35*	-1	-9	9	39*	71*
CN(N=Cc1ccccc1O)c1ccc2ccccc2n1	-4	3	·	-1	·	·	·
COc1ccc(/C=C/c2noc(-c3ccccc3O)n2)cc1	-10	2	0	-4	11	·	·
Cc1nn(-c2ccccc2)c(N)c1-c1ccccc1	-3	2	1	3	-9	·	·
COc1ccccc1Nc1cc2cc(Br)ccc2c(=O)[nH]1	39*	31*	15	-10	-5	34*	22
O=C(Cc1cccc2ccccc12)NC(NC(=S)Nc1ccccc1Cl)C(Cl)(Cl)Cl (stereo unspecified)	7	4	-14	-10	13	·	·
CCN(CC)CCOC(=O)c1ccc(N/C=C(/C#N)c2nc(-c3ccc(OC)c(OC)c3)cs2)cc1	71*	115*	34	-12	15	184*	196*
Clc1ccc2c(N/N=C/c3ccc(Br)cc3)ccnc2c1	50*	69*	113*	0	4	65*	96*
CC1=[N+](C)c2ccc3ccccc3c2C1(C)C	26*	31*	3	11	23	22	18
COc1ccccc1C(=O)NNC(=S)Nc1ccccc1	-5	-2	-5	8	10	·	·
COC(=O)Cn1cc(/C=N/NC(=O)COc2cccc3cccnc23)c2ccccc21	36*	29*	-3	-9	-4	34*	31*
